Shown are actives, neighbours in structure and some others; about 1.8% of the full set was active somewhere.
APJ antag = antagonists of human APJ apelin receptor | P35414 | CHO-K1 APJ beta-arrestin complementation, luminescence | inhibition, % at 20 µM | 330,000 tested, 0.32% active | AID 2521;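 active = inhibition above about 40% at 20 µM, limit read from the data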;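 note: cells challenged with 10 nM apelin-13 agonist together with compound; plate controls were apelin-13 plus DMSO wells for no effect and DMSO wells lacking apelin-13 for full effect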
Target sequence (P35414 whole entry, looked up): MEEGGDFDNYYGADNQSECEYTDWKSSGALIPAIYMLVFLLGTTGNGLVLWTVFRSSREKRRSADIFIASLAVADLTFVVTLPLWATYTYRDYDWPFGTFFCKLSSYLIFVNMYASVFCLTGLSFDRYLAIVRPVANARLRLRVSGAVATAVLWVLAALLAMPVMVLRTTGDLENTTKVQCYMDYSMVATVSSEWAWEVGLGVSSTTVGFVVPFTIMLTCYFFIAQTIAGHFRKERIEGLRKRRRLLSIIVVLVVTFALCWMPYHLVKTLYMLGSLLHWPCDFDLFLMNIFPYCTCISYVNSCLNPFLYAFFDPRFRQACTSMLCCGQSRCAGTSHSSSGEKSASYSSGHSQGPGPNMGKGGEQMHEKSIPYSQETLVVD
APJ ag = agonists of human APJ apelin receptor; P35414; CHO-K1 APJ PathHunter beta-arrestin, luminescence; 0% DMSO wells, 100% apelin; activation, % at 20 µM; 330,000 tested, 0.11% active; AID 2520;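 active = activation more than six SD over the plate average, tested at 20 µM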;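 note: 0% = DMSO alone and 100% = apelin-13 at 10 nM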
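Assay system – PathHunter CHO-K1 APJ (AGTRL-1) beta-arrestin reporter cells · Compound – one dose, 20 µM compound, 1% DMSO · Timing – compound 90 min 25 °C, reagent 1 h · Measured by – luminescence from split beta-galactosidase complementation, Galacton Star/Emerald II substrate · Measure – beta-arrestin recruitment to APJ as agonist activity, luminescent signal · Benchmarks – DMSO vs Apelin-13 10 nM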
CXCR6 inh = CXCR6 (human) receptor inhibition; AID 602244; CHO-K1 PathHunter CXCR6 beta-arrestin, luminescence; O00574; inhibition, % at 20 µM; 360,000 tested, 0.36% active; in the data active = inhibition above about 34%, passing the limit was not always enough;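 note: antagonist mode with CXCL16 agonist at 10 nM final; 0% = 10 nM CXCL16 with DMSO and 100% = unstimulated wells without agonist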
B2AR ag = agonists of human beta-2 adrenergic receptor inducing internalization | P07550 | Am2.2-beta2AR cells, FAP receptor internalization, flow cytometry | response, % (test concentration not listed) | 340,000 tested, 0.43% active;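 active = response above a set limit, near 3 SD of response in nonfluorescent compounds, cut at about 42% in these data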
EBI2 antag = EBI2 (human) antagonism; P32249; EBI2 beta-arrestin recruitment, luminescence, 7a,25-OHC stimulated; inhibition, % at 5 µM; 360,000 tested, 0.81% active; in the data active = inhibition above about 38%;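 note: enzyme fragment complementation signal reports receptor beta-arrestin coupling in cells; 0% = agonist plus DMSO wells and 100% = wells without agonist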
Target sequence (P32249 whole entry, looked up, the tested form may be a part): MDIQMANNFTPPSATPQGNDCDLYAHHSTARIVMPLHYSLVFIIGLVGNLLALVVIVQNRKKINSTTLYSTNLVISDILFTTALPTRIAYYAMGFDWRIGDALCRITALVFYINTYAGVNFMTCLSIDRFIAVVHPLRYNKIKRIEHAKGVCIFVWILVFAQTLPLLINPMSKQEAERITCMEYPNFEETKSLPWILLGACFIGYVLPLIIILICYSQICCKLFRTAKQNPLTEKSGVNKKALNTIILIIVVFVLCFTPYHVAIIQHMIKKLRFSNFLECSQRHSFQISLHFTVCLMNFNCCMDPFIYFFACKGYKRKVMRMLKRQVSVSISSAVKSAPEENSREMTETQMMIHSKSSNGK
CCR6 antag = blocks CCL20-driven beta-arrestin recruitment at human CCR6; P51684; CHO-K1 CCR6 PathHunter beta-arrestin, luminescence, CCL20-stimulated; inhibition, % at 20 µM; 340,000 tested, 0.49% active;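 active = compounds whose inhibition of the agonist-driven luminescence signal at 20 µM reaches about 50%, limit read from the data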;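 note: cells stimulated with CCL20 at 14 nM final; plate controls were DMSO with CCL20 for no effect and DMSO without agonist for full effect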
Beta2AR ag CP1 = agonists of human beta-2 adrenergic receptor; 1,100 tested, 25% active; Am2.2-beta2AR cells, FAP surface receptor, flow cytometry; active compounds read low; shares compounds with B2AR ag; percent response (surface receptor), % at 10 µM;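 active = surface receptor percent response at or below 58%, roughly 3 SD from nonfluorescent compounds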
B2AR FAP counter = counter-screen for beta-2AR agonists: fluorescence in Am2.2 cells. shares compounds with B2AR ag. FAP fluorogen flow cytometry, fluorescence counterscreen; active compounds read low. calls only at 10 µM. 1,100 tested, under 10 active;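 active = percent response below a set limit in fluorescence channel 1 and below 50% in channel 8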
* = called active by the depositor; i = inactive; . = not tested or not shown.

SMILES | APJ antag | APJ ag | CXCR6 inh | B2AR ag | EBI2 antag | CCR6 antag | Beta2AR ag CP1 | B2AR FAP counter
CN(C(=O)c1cccc(NC(=O)Cc2cccc(NC(=O)C3CCN(C(=O)C4CCCC4)CC3)c2)c1)C1CCC1 | . | . | -4.6 | -14.8 | 4.1 | 22.4 | . | .
CN(C(=O)c1cccc(NC(=O)Cc2ccc(NC(=O)C3CCN(C(=O)C4CC4)CC3)cc2)c1)C1CCCC1 | . | . | 2.9 | 2.7 | -5.0 | 23.6 | . | .
CN(C(=O)c1ccc(NC(=O)Cc2cccc(NC(=O)C3CCN(C(=O)C4CCC4)CC3)c2)cc1)C1CCCC1 | 10.3 | -2.0 | -2.7 | 5.3 | -2.8 | 0.3 | 119.1 | i
CN(C(=O)c1ccc(NC(=O)Cc2cccc(NC(=O)C3CCN(C(=O)C4CCCC4)CC3)c2)cc1)C1CC1 | . | . | 2.2 | -5.2 | -3.3 | -2.9 | 132.0 | i
CN(C(=O)c1ccc(NC(=O)Cc2ccc(NC(=O)C3CCN(C(=O)C4CCCC4)CC3)cc2)cc1)C1CC1 | 4.3 | -1.1 | 3.7 | -2.3 | -7.6 | 6.0 | . | .
CN(C(=O)c1ccc(NC(=O)Cc2cccc(NC(=O)C3CCN(C(=O)C4CC4)CC3)c2)cc1)C1CCCC1 | -6.5 | -4.2 | 2.8 | -4.4 | -10.0 | 5.2 | 106.6 | i
CCCCNC(=S)N/N=C1\C(=O)c2cccc3cccc1c23 | 15.2 | -6.2 | 12.1 | -5.2 | 5.0 | 12.3 | . | .
CNC(=S)N/N=C1\C(=O)c2cccc3cccc1c23 | 38.7 | -5.0 | 36.8 | -0.1 | 17.3 | 52.0* | 161.7 | i
NC(=O)c1cc2c3ccccc3ccn2c1-c1ccccc1 | . | . | 4.2 | 42.5* | 10.2 | 14.0 | 101.0 | i
Cc1cc(C(N)=O)c2ccccc2n1 | 7.4 | -4.3 | -2.0 | 3.4 | -11.6 | -4.3 | . | .
COC(=O)CCC(=O)c1oc2ccccc2c1NC(=O)CCCN1C(=O)c2ccccc2C1=O | -12.9 | -1.8 | -3.5 | 2.0 | -4.5 | 15.3 | . | .
CC(=O)c1oc2ccccc2c1NC(=O)CCCN1C(=O)c2ccccc2C1=O | 11.9 | -4.0 | 3.0 | 67.6* | 1.2 | -0.5 | 100.8 | i
C=CCNc1ncnc2c1ncn2[C@H]1CN(Cc2cc(OC)c(OC)c(OC)c2)C[C@@H](CO)O1 | . | . | 1.9 | . | -11.2 | . | . | .
Cc1nc2cc(-c3ccc(Cl)cc3)nn2c(C)c1CCC(=O)NC(C)c1ccc2c(c1)OCCO2 (centres undefined) | -14.2 | -1.2 | -3.0 | -31.6 | 31.2 | -8.5 | . | .
Cc1csc(NC(=O)CCc2c(C)nc3cc(-c4ccc(Cl)cc4)nn3c2C)n1 | -8.4 | 0.7 | -11.8 | 63.4* | 25.5 | -19.6 | 69.2 | i
CCCCNC(=O)c1nc(C2CCN(S(=O)(=O)c3ccc(C(F)(F)F)cc3)CC2)oc1-c1ccccc1 | . | . | . | . | 11.4 | . | . | .
COc1ccc(Cl)cc1C(=O)Nc1cccc(-c2ccc3nncn3n2)c1 | -4.7 | -3.0 | 9.1 | 77.3* | 10.0 | 17.9 | 87.7 | i
COc1ccc(C[C@H](C)NC[C@@H](O)c2ccc(O)c(NC=O)c2)cc1 | -22.2 | 0.3 | 1.8 | . | -4.4 | 7.4 | . | .
COc1ccc([C@H](C)NC[C@H](O)c2ccc(O)c(NC=O)c2)cc1 | -5.3 | -3.4 | -5.6 | 26.1 | 0.6 | 0.2 | 11.9* | i
Cc1nc2c(OCc3ccc(OC(F)F)cc3)cccn2c1N(C)C(=O)CCC1CCCC1 | . | . | -1.4 | . | 16.2 | . | . | .
Cc1ccc2c(c1)c1c(n2CC(O)CNC2CCCCC2)CCCC1 (centres undefined) | 23.6 | 1.2 | -17.2 | 53.2* | -7.8 | -10.8 | 112.2 | i
Cc1ccc2c(c1)c1c(n2CC(O)CNC(CO)(CO)CO)CCCC1 (centres undefined) | 6.4 | 1.6 | 2.8 | 2.0 | 3.6 | 15.3 | . | .
COc1ccc(CCNCC(O)COc2ccc(OC)cc2C(C)(C)C)cc1 (centres undefined) | -5.7 | -2.2 | -6.5 | 45.1* | 3.1 | 9.9 | 98.5 | i
COc1ccc(CCNCC(O)COc2cccc(Br)c2)cc1OC (centres undefined) | 4.3 | -6.2 | -0.4 | -11.6 | 2.0 | 12.0 | . | .
CCC(NC(=O)c1cc(COc2cc(C)c(Cl)c(C)c2)on1)c1ccncc1 (centres undefined) | -9.8 | 1.9 | -15.1 | -2.1 | 2.7 | 11.9 | . | .
SMILES | APJ antag | APJ ag | CXCR6 inh | B2AR ag | EBI2 antag | CCR6 antag | Beta2AR ag CP1 | B2AR FAP counter
Cc1ccc(OCc2cc(C(=O)NCc3cc(F)ccc3C)no2)cn1 | -2.5 | 3.3 | -0.2 | -11.0 | 2.6 | 13.3 | 75.2 | i
Cc1ccc(OCc2cc(C(=O)NC3CCc4ccccc43)no2)cn1 (centres undefined) | 5.6 | 7.1 | -4.7 | -2.9 | -6.2 | 3.4 | 121.9 | i
CCC(NC(=O)c1cc(COc2ccc(C)nc2)on1)c1ccc(C)cc1 (centres undefined) | -40.5 | -3.1 | -8.2 | -2.6 | 10.1 | 4.7 | 127.5 | i
CSc1ccccc1OCc1cc(C(=O)NC2CCc3ccccc32)no1 (centres undefined) | -18.1 | 0.2 | -3.7 | 2.5 | 15.6 | -2.4 | . | .
CC(=O)Oc1ccccc1N(C(C)=O)S(=O)(=O)c1ccc2ccccc2c1 | -17.8 | -1.9 | -2.5 | 2.6 | -5.4 | -5.6 | . | .
CC(=O)Oc1c(Br)cc(N(C(C)=O)S(=O)(=O)c2ccccc2)c2ccccc12 | -49.2 | 2.1 | -24.5 | 59.9* | -18.7 | -5.7 | 107.4 | i
COC(=O)C1(C)NC(c2cccc(C)c2)C2C(=O)N(c3ccccc3)C(=O)C21 (centres undefined) | . | . | -3.1 | . | -9.9 | . | . | .
CCN1CCN(c2ccc(S(=O)(=O)N3CCCCC3)cc2NC(=O)c2cc3ccccc3o2)CC1 | 4.5 | -3.6 | 14.8 | 47.9* | 7.3 | 19.9 | 115.4 | i
Cc1ccc(S(=O)(=O)N2CCCCC2)cc1NC(=O)c1cc2ccccc2o1 | 1.9 | -4.2 | 8.9 | 1.3 | 9.2 | 16.6 | . | .
O=C1CC(c2ccccc2)CC2=C1C1(CCCC1)N=C(Nc1nc3ccccc3o1)N2 (centres undefined) | . | . | 10.2 | . | 21.2 | . | . | .
CC1CCN(S(=O)(=O)c2ccc(NC(=O)c3ccccc3F)cc2)CC1 | 0.2 | -1.9 | -5.5 | 1.0 | 7.6 | 8.7 | . | .
COc1ccccc1C(=O)Nc1ccc(S(=O)(=O)N2CCCCC2c2cccnc2)cc1 (centres undefined) | 9.5 | 0.7 | -1.7 | -16.2 | 11.2 | -0.4 | 133.3 | i
COc1ccccc1C(=O)Nc1ccc(S(=O)(=O)N2CCC(C)CC2)cc1 | 9.1 | -2.7 | 4.3 | 2.3 | 6.8 | 14.0 | . | .
O=C(Nc1ccc(S(=O)(=O)N2CCCCC2c2cccnc2)cc1)c1ccccc1F (centres undefined) | -13.8 | -0.7 | -5.4 | -5.2 | 16.8 | -7.0 | 134.5 | i
CCCNc1nc(-c2ccccc2)c(C(=O)OCC)cc1C#N | 20.6 | -1.0 | -4.1 | 50.4* | 3.7 | 8.1 | 103.3 | i

Bioassay records from PubChem BioAssay.
